Calls of active or inactive are those of the source. No cut-off for these calls is given here.
Legend:
[1] = target: T1, Interleukin-1 receptor type 1 (Mus musculus) (UniProt P13504); assay: Inhibition of MyD88 recruitment to IL-1R in C57BL/6 mouse BMDM cells assessed as inhibition of IL1-induced p38 MAPK activity up to 90 mins; assay type: cell-based
T1 sequence (whole entry): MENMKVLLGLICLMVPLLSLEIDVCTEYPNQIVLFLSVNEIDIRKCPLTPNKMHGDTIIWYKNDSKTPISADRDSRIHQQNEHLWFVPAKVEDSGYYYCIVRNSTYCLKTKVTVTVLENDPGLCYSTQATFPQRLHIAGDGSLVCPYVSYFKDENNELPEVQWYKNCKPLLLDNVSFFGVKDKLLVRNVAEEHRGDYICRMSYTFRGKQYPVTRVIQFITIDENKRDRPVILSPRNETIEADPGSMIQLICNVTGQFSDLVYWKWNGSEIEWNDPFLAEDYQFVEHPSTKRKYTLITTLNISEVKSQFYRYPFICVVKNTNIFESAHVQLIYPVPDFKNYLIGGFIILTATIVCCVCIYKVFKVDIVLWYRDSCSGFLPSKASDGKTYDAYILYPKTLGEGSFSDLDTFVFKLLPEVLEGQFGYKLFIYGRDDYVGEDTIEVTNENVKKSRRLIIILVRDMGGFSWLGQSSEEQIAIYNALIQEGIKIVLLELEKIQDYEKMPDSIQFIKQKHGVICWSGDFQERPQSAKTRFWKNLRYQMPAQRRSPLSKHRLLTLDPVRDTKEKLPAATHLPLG
Outline: (§1)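 Bone marrow macrophages from C57BL/6 mice, grown in 70% growth medium (DMEM, 10% FBS) plus 30% L929-conditioned medium and given fresh medium 12-14 h before stimulation. Stimuli: IL-1 40 ng/ml, HKSA ~10^8 cfu/ml, pI:pC 50 μg/ml or CpG 10 μg/ml, ± compound at 10 μM (final) added from a 200x DMSO stock. IκBα and p38 profiled by immunoblot. Three independent experiments, quantitated and normalized.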

[2] = target: Toll-like receptor 4 (Homo sapiens) (UniProt O00206); assay: Inhibition of MyD88 recruitment to TLR4 cytoplasmic domain expressed in CHO cells at 25 to 50 uM incubated for 30 mins prior to CCf2/AM loading measured after 1 hr by beta-lactamase complementation assay; assay type: cell-based
Sequence of Toll-like receptor 4 (Homo sapiens) (O00206 whole entry, the tested form may be a part): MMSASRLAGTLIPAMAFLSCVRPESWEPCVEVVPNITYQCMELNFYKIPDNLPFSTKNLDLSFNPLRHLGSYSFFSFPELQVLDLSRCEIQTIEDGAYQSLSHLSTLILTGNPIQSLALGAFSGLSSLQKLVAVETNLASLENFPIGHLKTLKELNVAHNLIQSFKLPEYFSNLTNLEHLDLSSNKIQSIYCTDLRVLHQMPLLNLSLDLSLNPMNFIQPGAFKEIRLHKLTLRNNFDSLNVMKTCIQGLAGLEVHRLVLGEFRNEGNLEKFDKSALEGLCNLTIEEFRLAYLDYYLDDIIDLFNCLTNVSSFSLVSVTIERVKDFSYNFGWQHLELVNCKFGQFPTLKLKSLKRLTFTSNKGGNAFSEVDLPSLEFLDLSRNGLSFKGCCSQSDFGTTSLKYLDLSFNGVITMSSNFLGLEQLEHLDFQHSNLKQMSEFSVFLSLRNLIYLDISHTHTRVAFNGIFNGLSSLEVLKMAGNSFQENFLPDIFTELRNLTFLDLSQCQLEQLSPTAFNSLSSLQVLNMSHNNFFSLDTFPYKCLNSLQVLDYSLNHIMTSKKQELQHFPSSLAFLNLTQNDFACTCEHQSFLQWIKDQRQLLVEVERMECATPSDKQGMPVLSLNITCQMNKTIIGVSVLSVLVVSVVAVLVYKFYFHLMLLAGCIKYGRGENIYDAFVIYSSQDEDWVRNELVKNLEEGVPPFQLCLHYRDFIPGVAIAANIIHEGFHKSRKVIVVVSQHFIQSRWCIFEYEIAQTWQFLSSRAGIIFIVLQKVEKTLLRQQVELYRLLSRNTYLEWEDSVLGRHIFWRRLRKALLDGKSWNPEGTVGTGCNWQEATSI
Outline: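 CHO cells co-expressing TLR4- and MyD88-β-lactamase fragment fusions, or empty-vector controls, were plated for 24 h and then treated 30 min with compound at 25 or 50 μM. Cells were loaded with 1 μM CCF2/AM for 1 h at room temperature and imaged by fluorescence microscopy (405 nm excitation, 435 nm long-pass emission). Read-out: percent of blue (β-lactamase-positive) cells.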

[3] = target: T1, Interleukin-1 receptor type 1 (Mus musculus); assay: Inhibition of MyD88 recruitment to IL-1R in C57BL/6 mouse BMDM cells assessed as inhibition of IL-1-induced IkappaBalpha degradation up to 90 mins by Western blot analysis; assay type: cell-based; outline: as §1
[4] = target: T1, Interleukin-1 receptor type 1 (Mus musculus); assay: Inhibition of MyD88 recruitment to IL-1R in C57BL/6 mouse BMDM cells assessed as inhibition of IL-1-induced IkappaBalpha phosphorylation up to 90 mins by Western blot analysis; assay type: cell-based; outline: as §1
[5] = target: T2, Inhibitor of nuclear factor kappa-B kinase subunit beta (Mus musculus) (UniProt O88351); assay: Inhibition of IKKbeta in C57BL/6 mouse BMDM cells assessed as inhibition of LPS-induced RelA phosphorylation at 25 uM after 5 mins by Western blot analysis; assay type: cell-based
T2 sequence (whole entry): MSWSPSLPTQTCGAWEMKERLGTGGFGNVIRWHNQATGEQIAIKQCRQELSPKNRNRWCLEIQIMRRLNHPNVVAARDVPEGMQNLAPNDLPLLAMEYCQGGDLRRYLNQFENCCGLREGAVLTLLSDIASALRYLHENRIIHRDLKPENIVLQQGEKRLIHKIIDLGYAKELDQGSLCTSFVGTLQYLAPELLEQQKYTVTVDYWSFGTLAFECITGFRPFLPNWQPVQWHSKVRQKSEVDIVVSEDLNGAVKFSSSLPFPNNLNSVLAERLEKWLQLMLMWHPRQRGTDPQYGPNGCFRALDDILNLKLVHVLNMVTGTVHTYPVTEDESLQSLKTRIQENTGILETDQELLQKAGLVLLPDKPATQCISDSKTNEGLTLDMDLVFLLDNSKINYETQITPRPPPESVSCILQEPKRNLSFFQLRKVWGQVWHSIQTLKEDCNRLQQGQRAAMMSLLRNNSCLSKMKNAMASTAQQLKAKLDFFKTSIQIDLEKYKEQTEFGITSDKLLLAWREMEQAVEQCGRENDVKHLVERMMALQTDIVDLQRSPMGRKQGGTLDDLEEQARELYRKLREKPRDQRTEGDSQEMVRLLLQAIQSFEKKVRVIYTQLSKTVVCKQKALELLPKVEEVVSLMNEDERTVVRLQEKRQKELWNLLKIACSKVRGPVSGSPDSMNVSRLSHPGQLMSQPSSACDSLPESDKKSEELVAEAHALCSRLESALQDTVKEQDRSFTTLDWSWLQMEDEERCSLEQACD
Outline: (§2)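 C57BL/6 marrow-derived macrophages were cultured in 70% growth medium/30% L929-conditioned medium and refreshed 12-14 h before stimulation. Stimuli were TNF 40 ng/ml or LPS 100 ng/ml, ± compound at 25 μM from a 200x DMSO stock. Western blots tracked IKK, p38, IκBα and phospho-RelA. Results from three independent experiments were quantitated and normalized.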

[6] = target: T2, Inhibitor of nuclear factor kappa-B kinase subunit beta (Mus musculus); assay: Inhibition of IKKbeta in C57BL/6 mouse BMDM cells assessed as inhibition of LPS-induced phosphorylation at 25 uM after 5 mins by Western blot analysis; assay type: cell-based; outline: as §2
[7] = target: T2, Inhibitor of nuclear factor kappa-B kinase subunit beta (Mus musculus); assay: Inhibition of IKKbeta in C57BL/6 mouse BMDM cells assessed as inhibition of LPS-induced IkappaBalpha phosphorylation at 25 uM after 5 mins by Western blot analysis; assay type: cell-based; outline: as §2
[8] = target: T2, Inhibitor of nuclear factor kappa-B kinase subunit beta (Mus musculus); assay: Inhibition of IKKbeta in C57BL/6 mouse BMDM cells assessed as inhibition of TNFalpha-induced IkappaBalpha degradation at 50 uM up to 90 mins by Western blot analysis; assay type: cell-based
[9] = target: T2, Inhibitor of nuclear factor kappa-B kinase subunit beta (Mus musculus); assay: Inhibition of IKKbeta in C57BL/6 mouse BMDM cells assessed as inhibition of TNFalpha-induced IkappaBalpha phosphorylation at 50 uM up to 90 mins by Western blot analysis; assay type: cell-based
[10] = target: MAP kinase p38 (Mus musculus) (UniProt P47811+O08911+Q9WUI1+Q9Z1B7); assay: Inhibition of MAPK p38 in C57BL/6 mouse BMDM cells assessed as inhibition of TNFalpha-induced phosphorylation at 50 uM up to 90 mins by Western blot analysis; assay type: cell-based
[11] = target: T2, Inhibitor of nuclear factor kappa-B kinase subunit beta (Mus musculus); assay: Inhibition of IKKbeta in C57BL/6 mouse BMDM cells assessed as inhibition of TNFalpha-induced IkappaBalpha phosphorylation at 25 uM by Western blot analysis

O=C(CCCCCN1C(=O)C=CC1=O)Oc1ccc2cc(C(C(=O)NCc3ccccc3)N(C(=O)Cc3ccc4c(c3)OCO4)C3CC3)ccc2c1 (stereo unspecified)
inhibition [1]: inactive
inhibition [2]: inactive
inhibition [3]: Active
inhibition [4]: Active
inhibition [5]: Active
inhibition [6]: Active
inhibition [7]: Active
inhibition [8]: inactive
inhibition [9]: inactive
inhibition [10]: inactive
inhibition [11]: inactive

From ChEMBL document CHEMBL2203171, “The use of small molecule probes to study spatially separated stimulus-induced signaling pathways” (Bioorg Med Chem Lett, 2012)
